High-throughput results: PubChem, The Scripps Research Institute Molecular Screening Center
CHRM5 antagonist – CHRM5 antagonism in calcium assay; P08912; CHO-hM5 cells, Fluo-8 calcium fluorescence, ACh EC80; inhibition, % at 3 µM; actives 0.59% (n = 360,000); AID 624040;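 active = inhibition above a per-plate cutoff, the mean of that plate's test compounds plus 3 SD, cut at about 27% in these data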;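 note: 0% = acetylcholine EC80 with DMSO and 100% = DMSO without agonist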
CHRM5 agonist – agonists of human muscarinic M5 receptor (CHRM5); P08912; CHO-K1 hM5 cells, Fluo-8 calcium fluorescence; 0% DMSO wells, 100% maximal acetylcholine response; activation, % at 3 µM; actives 0.19% (n = 360,000); AID 624037;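 active = activation above the run's mean over test compounds plus 3 SD, cut at about 23% in these data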;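 note: signal is peak over basal fluorescence ratio across the kinetic read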
M1 antag – human CHRM1 antagonism; P11229; CHO-K1 hM1, Fluo-8 calcium fluorescence, ACh EC80 antagonist; inhibition, % at 3 µM; actives 1.3% (n = 360,000); AID 588852;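 active = percent inhibition above its own plate's cutoff, namely the mean of that plate's compound wells plus 3 SD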;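 note: peak over basal fluorescence ratio during 140 s after agonist addition; 0% = ACh EC80 plus DMSO and 100% = DMSO alone without agonist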
Target sequence (P11229 whole entry, looked up): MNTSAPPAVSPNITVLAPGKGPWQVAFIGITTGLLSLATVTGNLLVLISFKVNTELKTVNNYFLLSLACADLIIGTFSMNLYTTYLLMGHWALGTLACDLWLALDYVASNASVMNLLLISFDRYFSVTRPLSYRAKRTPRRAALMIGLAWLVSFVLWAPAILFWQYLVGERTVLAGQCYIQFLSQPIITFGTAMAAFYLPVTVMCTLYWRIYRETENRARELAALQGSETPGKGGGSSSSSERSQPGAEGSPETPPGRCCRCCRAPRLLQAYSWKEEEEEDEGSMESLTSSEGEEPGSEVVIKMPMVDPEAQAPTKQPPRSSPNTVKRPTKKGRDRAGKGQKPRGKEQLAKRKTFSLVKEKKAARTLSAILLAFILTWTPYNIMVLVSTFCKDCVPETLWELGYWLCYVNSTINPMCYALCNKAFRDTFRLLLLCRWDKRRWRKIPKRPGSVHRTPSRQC
M1 PAM – human CHRM1 positive allosteric modulation; CHO-K1 hM1, Fluo-8 calcium fluorescence, ACh EC20; 0% = ACh EC20, 100% = maximal ACh; activation, % at 3 µM; actives 0.088% (n = 360,000); AID 588819; in the data active = activation above about 19%, passing the limit was not always enough
M5 PAM – positive allosteric modulators of human muscarinic M5 receptor. CHO-K1 hM5, Fluo-8 calcium, ACh EC20 PAM; 0% = ACh EC20, 100% = ACh EC100. activation, % at 3 µM. actives 0.3% (n = 360,000). AID 624038;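 active = activation above the run cutoff, the mean activation of all test compounds plus 3 SD, cut at about 18% in these data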
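Measured by: Fluo-8 calcium fluorescence; material: human M5 receptor in CHO-K1 cells; schedule: Post-acetylcholine fluorescence recording 140 s; benchmarks: low control EC20 acetylcholine (0%), high control EC100 acetylcholine (100%); read-out: Max/basal fluorescence ratio as % of EC20–EC100 ACh window; compound: single dose, 3 µM nominal final test concentration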
CHRM1 agonist – agonists of human M1 muscarinic receptor. P11229. CHO-K1 hM1, Fluo-8 calcium fluorescence, agonist mode; 0% DMSO, 100% acetylcholine EC100. activation, % at 3 µM. actives 0.33% (n = 360,000);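 active = activation above the run's mean compound activation plus 3 SD, cut at about 16% in these data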;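 note: peak over basal fluorescence ratio within a 140 s kinetic read after compound addition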
Active calls of the source: *; · = not tested or not shown. A selection: hits, their analogues and other compounds. The true share with any hit is near 2%.

SMILES	CHRM5 antagonist	CHRM5 agonist	M1 antag	M1 PAM	M5 PAM	CHRM1 agonist
CC(C)(C)OC(=O)NCc1ccc(CNC(=O)c2nc[nH]c2C(=O)NCc2ccccc2)cc1	20.0	-0.6	9.1	-4.6	-8.2	-1.9
Cn1cc(CN2CCC(n3nccc3NC(=O)CCOc3ccccc3)CC2)cn1	29.4*	-4.4	-13.6	16.1	-7.7	-2.3
CS(=O)(=O)c1ccc(Nc2nc(C(N)CCc3ccccc3)cs2)cc1 (stereo not given)	-1.7	0.6	-0.3	-1.9	3.6	-5.2
CCOC1=C2[C@@H](CN(S(=O)(=O)c3ccc(C)cc3)[C@H]2c2cccc3ccccc23)[C@H]2C(=O)N(CC)C(=O)[C@H]2C1	3.4	1.1	5.9	-2.6	-5.2	-7.6
C=C(C)CSc1nc2sc3c(c2c(=O)n1C1CCCCC1)CCN(C)C3	23.8	-19.4	31.4*	-21.8	-12.3	-6.7
COc1ccc(C(=O)NNC(=S)NC(=O)c2cccs2)cc1	4.4	5.8	12.3	-9.2	-2.9	10.1
O=C(NCc1ccccc1)NC12CC3CC(CC(C3)C1)C2	-11.3	-0.2	-17.3	6.8	19.7*	-4.2
CCCCC(=O)N(C)c1c(CC)nc2c(OCCOc3ccccc3)cccn12	-0.7	-2.8	-0.5	1.6	-3.7	-8.2
CCCCNC(=O)C1CCC(CNS(=O)(=O)c2cccc3nsnc23)CC1 (stereo not given)	7.7	-8.6	-20.2	9.0	1.7	-3.5
CC(C)Oc1cccc(C(=O)C2CCCN(Cc3cnc(N4CCCC4)s3)C2)c1 (stereo not given)	-1.6	-5.5	2.3	-12.3	-3.7	-13.6
Cc1ccc(S(=O)(=O)N(C)C[C@@H]2OCc3cn(nn3)CCCC(=O)N([C@@H](C)CO)C[C@H]2C)cc1	1.3	0.6	-27.6	25.2*	0.2	-0.3
COc1ccc(NS(=O)(=O)c2ccc(N3CCCC3)c(N)c2)cc1	13.9	0.9	40.0*	-26.9	-14.2	-6.2
Cc1ccc2nc(C(C)(C)C)c(Cc3cccc(Cl)c3)n2c1	20.3	-7.9	69.6*	-25.9	-22.4	-8.4
COc1cc(OC)cc(C(=O)N2CCC(n3c(C)nc4cc(F)ccc43)CC2)c1	-8.5	-7.6	0.5	2.1	33.6*	-1.1
CC(OC(=O)C1=COCCO1)C(=O)NC1CCCC(C)C1C (stereo not given)	-2.0	-1.6	-9.1	5.5	3.9	-2.9
CCOc1ccc(S(=O)(=O)Nc2ccc(C(=O)NCC(c3ccco3)N(C)C)cc2)cc1 (stereo not given)	-0.6	-5.5	31.5*	-19.9	-4.1	-5.5
CSCCC(NC(=O)c1ccco1)C(=O)NCC1CCCCC1 (stereo not given)	-11.7	2.0	-23.9	24.4*	9.8	-1.4
COc1ccc(Nc2ncnc3sccc23)cc1OC	9.4	-1.7	-3.8	0.9	-7.0	-5.5
O=C(Cc1ccc(S(=O)(=O)N2CCOCC2)s1)N1CCN(S(=O)(=O)c2cccc([N+](=O)[O-])c2)CC1	1.8	-5.4	-6.2	10.1	-8.7	-4.4
CC(=O)Nc1ccccc1OCC(=O)c1cc(C)n(Cc2cccs2)c1C	29.7*	6.1	32.3*	-10.5	-17.0	1.4
COc1ccc(F)cc1-c1cc(C(=O)NCc2cccc(Cl)c2)[nH]n1	-1.4	-2.4	0.5	-1.8	-3.6	-7.6
COC(=O)c1sc(S(=O)(=O)N2CCCCC2)c(C(=O)OC)c1C	2.6	-8.0	21.0*	-26.9	-0.1	-6.4
Cc1cc(/C=C2\SC(=S)N(C)C2=O)c(C)n1-c1cccc(O)c1	11.2	4.5	-11.3	5.7	-5.0	-1.7
CN(C(=O)COC(=O)CN1C(=O)c2cccc([N+](=O)[O-])c2C1=O)c1ccccc1	-7.0	0.5	-19.6	28.1*	5.6	0.6
O=C(NCc1ccncc1)[C@@H]1CCCN1C(=O)[C@H]1CCCN1C(=O)c1cccc2ccccc12	8.6	-0.6	·	·	-5.1	·
O=C(C[C@H]1C/C=C\CC[C@H](Cc2ccc(F)cc2)C(=O)O[C@H](c2ccccc2)CNC1=O)N[C@H](CO)Cc1ccccc1	9.9	0.7	14.4	-6.9	-10.8	-1.2
Cc1ccc(S(=O)(=O)N2CCCC(C(=O)N3CCN(c4ccccc4)CC3)C2)cc1 (stereo not given)	29.2*	-6.0	9.5	-7.8	-12.1	-2.0
COC(=O)c1cc(S(=O)(=O)N2CCN(c3cccc(C)c3C)CC2)c[nH]1	22.3	7.9	34.4*	-21.2	-21.9	0.2
